Screens from PubChem BioAssay.
An excerpt weighted towards active compounds, which were near 2.9% of everything screened.
Runt-CBFb FRET – Runt domain-CBFb interaction inhibition; AID 1496; Q01196+Q13951; inhibition, % at 20 µM; hit rate 0.46% among 220,000; Cerulean-Runt/Venus-CBFb FRET ratio 530/480, 1 h;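 active = inhibition over about 50% at 20 µM in the single-dose screen, limit read from the data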;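 note: 0% = DMSO wells and 100% = excess unlabeled CBFb competitor control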
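Assay system: Cerulean-tagged RUNX1 Runt domain (FRET donor) fusion protein / Amount: 100 nM each of Venus-CBFb and Cerulean-Runt domain / Medium: Tris buffer pH 7.5 with salts and BSA / Also added: Venus-CBFb 100 nM / Schedule: 1 h complex formation plus 1 h compound treatment, room temperature / Signal: FRET fluorescence / Read-out: loss of energy transfer signal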
RanGTP-Imp inh – inhibitors of RanGTP-importin-beta interaction, primary screen, biochemical, FRET, CFP-Ran, YFP-importin-beta, homogeneous. cell-free CFP-Ran/YFP-importin-beta FRET ratio. AID 2216. hit rate 1.1% among 300,000. inhibition, % (no concentration beside the values);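 active = more than half of the replicate wells show a fall in the fluorescence ratio signal beyond about 16%, limit read from the data, passing the limit was not always enough; inconclusive = exactly half of the replicate wells pass the set limit; inactive = fewer than half of replicates pass the limit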;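 note: 0% = DMSO wells and 100% = Ran loaded with GDP instead of GTP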
M18AAP inhibitor – blocks P. falciparum M18 aspartyl aminopeptidase. recombinant PfM18AAP, H-Glu-NHMec fluorogenic cleavage. inhibition, % at 7.35 µM. hit rate 1.2% among 290,000. AID 1822;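 active = inhibition above the campaign mean inhibition over all tested compounds plus 3 SD, cut at about 28% in these data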;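 note: 0% = plate median of test compound wells and 100% = 2 mM ZnCl2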
Runt-SMMHC FRET – inhibitors of human RUNX1 Runt domain binding to CBFb-SMMHC. Cerulean-Runt/Venus-CBFb-SMMHC FRET ratio 530/480, 1 h. inhibition, % at 20 µM. hit rate 0.74% among 220,000;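 active = mean inhibition across duplicate retests at 20 µM reaching about 50%, limit read from the data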;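 note: 0% = DMSO wells and 100% = wells with excess untagged CBFb-SMMHC; inhibitors lower the FRET ratio by blocking Runt binding to CBFb-SMMHC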
Hck Nef HTS – human Hck-Nef kinase inhibition. P08631. inhibition, % at 20 µM. AID 463187. Recombinant Hck-YEEI plus Nef, Z-Lyte FRET kinase assay. hit rate 0.68% among 220,000;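 active = Hck-Nef kinase inhibition above about 50%, limit read from the data; inactive = inhibition below that limit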;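 note: 0% = DMSO with Hck plus Nef and 100% = Hck alone without Nef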
Target sequence (P08631 whole entry, looked up): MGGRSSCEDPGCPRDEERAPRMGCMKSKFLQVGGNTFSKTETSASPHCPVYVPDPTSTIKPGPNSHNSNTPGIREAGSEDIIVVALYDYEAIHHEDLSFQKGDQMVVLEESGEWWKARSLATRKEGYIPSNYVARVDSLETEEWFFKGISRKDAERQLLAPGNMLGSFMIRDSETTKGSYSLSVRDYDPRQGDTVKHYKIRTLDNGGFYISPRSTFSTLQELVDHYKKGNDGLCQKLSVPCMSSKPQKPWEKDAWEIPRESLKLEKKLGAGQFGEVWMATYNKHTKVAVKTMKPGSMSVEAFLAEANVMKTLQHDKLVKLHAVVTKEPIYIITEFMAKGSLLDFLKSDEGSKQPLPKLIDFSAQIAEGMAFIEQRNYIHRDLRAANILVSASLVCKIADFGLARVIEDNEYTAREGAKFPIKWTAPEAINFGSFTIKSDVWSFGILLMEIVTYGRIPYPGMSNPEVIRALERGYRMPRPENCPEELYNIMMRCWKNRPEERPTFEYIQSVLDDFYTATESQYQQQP
RBBP9 inh – inhibitors of human serine hydrolase RBBP9; O75884; recombinant RBBP9, FP-Rh probe fluorescence polarization; inhibition, % at 7.94 µM; hit rate 0.2% among 220,000;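 active = inhibition above the campaign mean of all tested compounds plus 3 SD, cut at about 14% in these data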;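 note: plate controls were DMSO wells with RBBP9 for no effect and wells lacking RBBP9 protein for full effect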
Target sequence (O75884 whole entry, looked up): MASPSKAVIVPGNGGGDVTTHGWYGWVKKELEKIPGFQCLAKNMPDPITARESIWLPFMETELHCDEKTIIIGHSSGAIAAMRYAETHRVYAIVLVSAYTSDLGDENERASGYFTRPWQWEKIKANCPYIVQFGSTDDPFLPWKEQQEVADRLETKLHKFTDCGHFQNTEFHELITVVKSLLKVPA
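Measured by: FP readout at 525/598 nm; material: recombinant human RBBP9; also added: Serine-hydrolase probe FP-Rh, 375 nM pre-mixing; medium: Tris buffer pH 8.0, NaCl, Pluronic; replication: one well per compound; doses: one concentration, 7.94 µM nominal, 0.794% DMSO; timing: preincubation 30 min plus labeling 45 min at 25 °C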
* hit, by the source's call; ? = inconclusive; · = not tested or not shown.

SMILES	Runt-CBFb FRET	RanGTP-Imp inh	M18AAP inhibitor	Runt-SMMHC FRET	Hck Nef HTS	RBBP9 inh
Cc1ccccc1C(=O)NCCCn1ccnc1	·	-0.5	-1.6	·	·	·
CCOC(=O)C[n+]1c(C)csc1C	4.7	-1.2	29.7*	-3.2	6.8	-1.2
CN(C)S(=O)(=O)c1ccc2[nH]cc(/C=C/c3nc4ccccc4c(=O)n3-c3ccccc3)c2c1	-45.5	28.9*	0.6	-34.8	1.2	-9.4
CC(=O)N1CCN(c2nc3cc4c(cc3nc2NS(=O)(=O)c2ccccc2)OCCO4)CC1	92.5*	43.5*	25.1	43.6	10.0	4.2
Cc1ccccc1NC(=O)CSc1ccsc1[N+](=O)[O-]	4.2	-2.2	-1.0	-1.5	10.5	-6.2
N#Cc1nc(/C=C/c2ccccc2)oc1NCCCN1CCOCC1	14.1	3.9	-1.5	31.9	53.9*	-10.0
CCc1c(C)nc(SCC(=O)NNC(=O)Cc2ccc(OC)cc2)[nH]c1=O	3.1	-0.2	29.0*	-0.9	-6.5	-9.0
Cc1ccsc1/C=N/Nc1nc(Cl)c(Cl)cc1Cl	-0.7	0.6	19.1	-0.3	1.1	-5.1
N#CC(C#N)=C/C=C(\Nc1ccc(Cl)cc1)c1ccc(Cl)cc1	11.0	65.8*	-0.7	-1.6	16.0	1.9
Cc1ccc(N2CCN(S(=O)(=O)c3c(C)nc4scc(C)n4c3=O)CC2)c(C)c1	·	4.7	-10.4	·	·	·
O=C(/C=C/c1ccccc1)C1=C(O)C(=O)N(CCO)C1c1ccc2c(c1)OCO2 (stereo unspecified)	0.8	0.3	11.7	0.6	11.3	-0.6
Cc1ccc(S(=O)(=O)[N-]c2nc3ccccc3nc2-n2cc[n+](CCC(C)C)c2)cc1	-1.8	?	0.7	32.5	16.6	-1.9
CCC1(c2ccccc2)NC(=O)N(CC(=O)NC2(C#N)CCCCC2)C1=O (stereo unspecified)	·	7.8	·	·	·	·
CCC1(c2ccccc2)NC(=O)N(CC(=O)Nc2ccccc2C(=O)N2CCCCC2)C1=O (stereo unspecified)	·	-0.5	·	·	·	·
COc1ccccc1NS(=O)(=O)c1cc(NC(=O)c2cccs2)ccc1N1CCCCC1	-1.7	3.8	-11.6	-3.4	3.3	-34.0
Clc1ccc(CCNc2nc3ccccc3n3nnnc23)cc1	-0.3	?	6.5	-3.4	-0.1	-8.9
CCOC(=O)C(C)Sc1nc2c(c(-c3cccs3)c1C#N)CCC2 (stereo unspecified)	1.9	109.0*	-12.4	32.8	6.5	-9.5
COc1cccc(C(=O)Nc2ccccc2NC(=O)c2cccc(OC)c2)c1	·	-0.3	-4.1	·	·	·
N#Cc1c(-c2ccccc2)[nH]c(=O)[nH]c1=O	-0.4	-1.0	-9.3	-0.2	24.2	-4.0
C=CCn1c(N)c(C(=O)NCC2CCCO2)c2nc3ccccc3nc21 (stereo unspecified)	4.4	106.7*	-1.4	46.5	54.7*	-8.6
COc1ccc(C)cc1NC(=O)c1ccccc1N(C)S(=O)(=O)c1ccccc1	·	?	5.0	·	·	·
N=c1c(C(=O)NCC2CCCO2)cc2c(=O)n3ccccc3nc2n1Cc1ccco1 (stereo unspecified)	·	73.2*	6.5	·	·	·
COC(=O)c1cc2c(-c3ccccc3)c(C)c3ccccn3c-2c1C(=O)OC	9.2	27.1*	3.1	8.9	6.1	0.3
Cn1cnnc1SCC(C)(C)NS(=O)(=O)c1ccc(Cl)cc1	·	0.5	1.0	·	·	·
S=C(NCc1ccco1)N1CCOCC1	27.0	22.0*	-12.7	-7.7	17.6	-8.7
SMILES	Runt-CBFb FRET	RanGTP-Imp inh	M18AAP inhibitor	Runt-SMMHC FRET	Hck Nef HTS	RBBP9 inh
O=C(O/N=C1\CCS(=O)(=O)c2sccc21)C1CC1	0.0	100.7*	1.3	1.9	14.0	-1.8
CCC(=O)Nc1nn(CC(C)C)c2nc3ccc(C)cc3cc12	·	23.6*	3.8	·	·	·
CCOC(=O)c1cc2c(=O)n3ccccc3nc2n(Cc2ccco2)c1=NC(=O)c1ccc(OC)cc1	89.2*	-1.5	4.4	86.3*	25.2	-5.2
Cc1ccn2c(C(=O)N/N=C/c3ccc(Cl)cc3)c(C)nc2c1	·	-1.3	-9.6	·	·	·
COc1ccc(CCn2c(=N)c(C(=O)NCc3ccco3)cc3c(=O)n4ccccc4nc32)cc1	87.4*	21.9*	15.5	0.7	11.8	-9.2
CCn1c(=N)c(S(=O)(=O)c2ccccc2)cc2c(=O)n3ccccc3nc21	20.6	169.8*	2.8	90.5*	18.4	4.5
CC(=O)c1ccc(N=C2SCCCN2C(=O)C2CCCC2)cc1	-0.5	-0.5	6.1	-0.3	18.0	-6.8
CCOC(=O)/C(C#N)=C(C)/C=C1\Sc2ccccc2N1CC	-36.7	19.4*	3.4	-40.0	3.1	-3.8
O=c1oc2c(CN3CCOCC3)c(O)ccc2c2c1CCC2	20.6	·	-1.6	54.1*	85.5*	-5.8
Cc1ccc(CN2C(=O)N/C(=C/c3ccc(-c4ccc(C(=O)O)cc4)o3)C2=O)cc1	126.2*	?	-8.6	80.3*	89.3*	-12.3
CCOc1ccc(-n2c3nc4ccccc4nc3c3c(=O)n(Cc4ccco4)cnc32)cc1	·	·	-17.2	·	-1.6	-5.8
O=C(O)c1ccc(N/N=C/c2ccc(-c3ccc(Cl)cc3Cl)o2)cc1	79.8*	88.1*	5.9	81.2*	49.2	-1.6
O=C(CSc1nc2ccccc2c2nc3ccccc3n12)NCc1ccco1	-0.8	6.0	-2.7	-2.5	81.6*	-17.1
CC(C)(C)c1ccc(S(=O)(=O)/N=C2\C=C(NS(=O)(=O)c3ccccc3)C(=O)c3ccccc32)cc1	·	?	-3.2	·	·	·
COCCCNC(=O)c1cc2c(=O)n3cccc(C)c3nc2n(C(C)C)c1=N	17.9	187.8*	4.2	57.4*	166.9*	-6.5
O=c1oc2ccc3ccccc3c2cc1-c1nc2ccccc2o1	·	126.0*	15.1	·	-0.1	-2.9
N#CCn1c(Cc2ccccc2)nc2ccccc2c1=O	·	5.4	5.2	·	·	·
CC(=O)N1CCc2[nH]c3ccccc3c2C1	-11.1	37.9*	1.6	-19.0	-3.2	-7.0
COc1cccc(/C=N/NC(=S)Nc2cccc(C(=O)O)c2)c1	3.2	2.7	28.9*	1.2	10.7	1.9
COc1ccccc1NS(=O)(=O)c1ccc2c(c1)CCN2C(=O)CCC(=O)O	·	2.6	5.2	·	·	·
O=C(CCN1C(=O)/C(=C/c2ccco2)SC1=S)Nc1ccc(C(=O)O)c(O)c1	·	4.1	28.4*	·	·	·
O=C1C=CC(=O)N1c1ccc(Sc2ccc([N+](=O)[O-])cc2)cc1	25.8	-5.1	8.0	41.3	50.1*	2.3
Cc1ccc(C)c(S(=O)(=O)N2CCN(C(=O)CSc3ccccc3F)CC2)c1	·	1.0	-0.5	·	·	·
O=C(CCN1CCN(Cc2ccccc2)CC1)Nc1cccc(Br)c1	·	-2.4	2.6	·	·	·
